Experimental data from ChEMBL document CHEMBL3588831, “Synthesis and in Vivo Evaluation of [123I]Melanin-Targeted Agents” (J Med Chem, 2015).

System: not listed separately
Assay: Retention time of the compound by HPLC method
Format: physicochemical
Details: not given; call rule not given here

Retention_time [min]	Compound
14.8	O=C(CN1Cc2ccccc2C1=O)NC1CCN(Cc2ccc([123I])cc2)CC1

System: not listed separately
Assay: Drug distribution in eyes of C57BL/6J mouse bearing mouse B16F0 cells at 18 to 20 MBq, iv measured over 72 hrs by SPECT imaging study
Format: ADME, organism-based, Eye
Details: in vivo
How it was run: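 Female C57BL/6J mice (5–6 weeks) were inoculated s.c. on the left flank with 3 × 10^5 B16F0 cells in PBS and used after 11 days, with tumors 2–12 mm. Each received 18–20 MBq in 100 μL by lateral tail vein (n = 3 per tracer). Planar SPECT was done under isoflurane at 10–60 min, 3, 6, 24, 48 and 72 h. ROI pixel values were decay-corrected.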

Drug uptake	Compound
Active	O=C(CN1Cc2ccccc2C1=O)NC1CCN(Cc2ccc([123I])cc2)CC1

System: Mus musculus
Assay: Biodistribution in tumor of C57BL/6J mouse bearing mouse B16F0 cells at 0.37 to 1.85 MBq, iv after 24 hrs by gamma counting method
Format: ADME, organism-based
Details: in vivo
How it was run: (§1)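 Female C57BL/6J mice (5−6 weeks), s.c. inoculated on left flank with 3 × 10^5 B16F0 cells in Ca2+/Mg2+-free PBS, used 11 days later (tumors 2−12 mm). Radiotracer given via tail vein in 100 μL (~0.37 MBq for 1−24 h, 1.85 MBq for 48 h). Organs dissected, weighed, γ-counted, decay corrected. Expressed as % ID/g against injected-dose dilutions. Mean ± SEM, n = 5.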

Drug uptake [% ID/g]	Compound
15.2	O=C(CN1Cc2ccccc2C1=O)NC1CCN(Cc2ccc([123I])cc2)CC1

System: Mus musculus
Assay: Biodistribution in eyes of C57BL/6J mouse bearing mouse B16F0 cells at 0.37 to 1.85 MBq, iv after 3 hrs by gamma counting method
Format: ADME, organism-based, Eye
Details: in vivo
How it was run: as §1

Drug uptake [% ID/g]	Compound
20.8	O=C(CN1Cc2ccccc2C1=O)NC1CCN(Cc2ccc([123I])cc2)CC1

System: Mus musculus
Assay: Biodistribution in eyes of C57BL/6J mouse bearing mouse B16F0 cells at 0.37 to 1.85 MBq, iv after 6 hrs by gamma counting method
Format: ADME, organism-based, Eye
Details: in vivo
How it was run: as §1

Drug uptake [% ID/g]	Compound
28.1	O=C(CN1Cc2ccccc2C1=O)NC1CCN(Cc2ccc([123I])cc2)CC1

System: Mus musculus
Assay: Biodistribution in eyes of C57BL/6J mouse bearing mouse B16F0 cells at 0.37 to 1.85 MBq, iv after 48 hrs by gamma counting method
Format: ADME, organism-based, Eye
Details: in vivo
How it was run: as §1

Drug uptake [% ID/g]	Compound
38.7	O=C(CN1Cc2ccccc2C1=O)NC1CCN(Cc2ccc([123I])cc2)CC1

System: Mus musculus
Assay: Biodistribution in large gastrointestinal tract of C57BL/6J mouse bearing mouse B16F0 cells at 0.37 to 1.85 MBq, iv after 24 hrs by gamma counting method
Format: ADME, organism-based, Large intestine
Details: in vivo
How it was run: as §1

Drug uptake [% ID/g]	Compound
8	O=C(CN1Cc2ccccc2C1=O)NC1CCN(Cc2ccc([123I])cc2)CC1

System: Mus musculus
Assay: Biodistribution in large gastrointestinal tract of C57BL/6J mouse bearing mouse B16F0 cells at 0.37 to 1.85 MBq, iv after 48 hrs by gamma counting method
Format: ADME, organism-based
Details: in vivo
How it was run: as §1

Drug uptake [% ID/g]	Compound
0.6	O=C(CN1Cc2ccccc2C1=O)NC1CCN(Cc2ccc([123I])cc2)CC1

System: Mus musculus
Assay: Biodistribution in small gastrointestinal tract of C57BL/6J mouse bearing mouse B16F0 cells at 0.37 to 1.85 MBq, iv after 6 hrs by gamma counting method
Format: ADME, organism-based, Small intestine
Details: in vivo
How it was run: as §1

Drug uptake [% ID/g]	Compound
9.8	O=C(CN1Cc2ccccc2C1=O)NC1CCN(Cc2ccc([123I])cc2)CC1

System: Mus musculus
Assay: Biodistribution in small gastrointestinal tract of C57BL/6J mouse bearing mouse B16F0 cells at 0.37 to 1.85 MBq, iv after 16 hrs by gamma counting method
Format: ADME, organism-based, Small intestine
Details: in vivo
How it was run: as §1

Drug uptake [% ID/g]	Compound
3.7	O=C(CN1Cc2ccccc2C1=O)NC1CCN(Cc2ccc([123I])cc2)CC1

System: Mus musculus
Assay: Biodistribution in small gastrointestinal tract of C57BL/6J mouse bearing mouse B16F0 cells at 0.37 to 1.85 MBq, iv after 24 hrs by gamma counting method
Format: ADME, organism-based, Small intestine
Details: in vivo
How it was run: as §1

Drug uptake [% ID/g]	Compound
3.8	O=C(CN1Cc2ccccc2C1=O)NC1CCN(Cc2ccc([123I])cc2)CC1

System: Mus musculus
Assay: Biodistribution in small gastrointestinal tract of C57BL/6J mouse bearing mouse B16F0 cells at 0.37 to 1.85 MBq, iv after 48 hrs by gamma counting method
Format: ADME, organism-based
Details: in vivo
How it was run: as §1

Drug uptake [% ID/g]	Compound
0.3	O=C(CN1Cc2ccccc2C1=O)NC1CCN(Cc2ccc([123I])cc2)CC1

System: Mus musculus
Assay: Biodistribution in thyroid gland of C57BL/6J mouse bearing mouse B16F0 cells at 0.37 to 1.85 MBq, iv after 3 hrs by gamma counting method
Format: ADME, organism-based
Details: in vivo
How it was run: as §1

Drug uptake [% ID/g]	Compound
3.4	O=C(CN1Cc2ccccc2C1=O)NC1CCN(Cc2ccc([123I])cc2)CC1

System: Mus musculus
Assay: Biodistribution in thyroid gland of C57BL/6J mouse bearing mouse B16F0 cells at 0.37 to 1.85 MBq, iv after 6 hrs by gamma counting method
Format: ADME, organism-based
Details: in vivo
How it was run: as §1

Drug uptake [% ID/g]	Compound
3.1	O=C(CN1Cc2ccccc2C1=O)NC1CCN(Cc2ccc([123I])cc2)CC1

System: Mus musculus
Assay: Biodistribution in thyroid gland of C57BL/6J mouse bearing mouse B16F0 cells at 0.37 to 1.85 MBq, iv after 16 hrs by gamma counting method
Format: ADME, organism-based
Details: in vivo
How it was run: as §1

Drug uptake [% ID/g]	Compound
2.3	O=C(CN1Cc2ccccc2C1=O)NC1CCN(Cc2ccc([123I])cc2)CC1

System: Spleen
Assay: Biodistribution in spleen of C57BL/6J mouse bearing mouse B16F0 cells at 0.37 to 1.85 MBq, iv after 1 hr by gamma counting method
Format: ADME, organism-based
Details: in vivo
How it was run: as §1

Drug uptake [% ID/g]	Compound
9.6	O=C(CN1Cc2ccccc2C1=O)NC1CCN(Cc2ccc([123I])cc2)CC1

System: Liver
Assay: Biodistribution in liver of C57BL/6J mouse bearing mouse B16F0 cells at 0.37 to 1.85 MBq, iv after 16 hrs by gamma counting method
Format: ADME, organism-based
Details: in vivo
How it was run: as §1

Drug uptake [% ID/g]	Compound
7.1	O=C(CN1Cc2ccccc2C1=O)NC1CCN(Cc2ccc([123I])cc2)CC1

System: Kidney
Assay: Biodistribution in kidney of C57BL/6J mouse bearing mouse B16F0 cells at 0.37 to 1.85 MBq, iv after 1 hr by gamma counting method
Format: ADME, organism-based
Details: in vivo
How it was run: as §1

Drug uptake [% ID/g]	Compound
8	O=C(CN1Cc2ccccc2C1=O)NC1CCN(Cc2ccc([123I])cc2)CC1

System: Kidney
Assay: Biodistribution in kidney of C57BL/6J mouse bearing mouse B16F0 cells at 0.37 to 1.85 MBq, iv after 3 hrs by gamma counting method
Format: ADME, organism-based
Details: in vivo
How it was run: as §1

Drug uptake [% ID/g]	Compound
7.4	O=C(CN1Cc2ccccc2C1=O)NC1CCN(Cc2ccc([123I])cc2)CC1

System: Kidney
Assay: Biodistribution in kidney of C57BL/6J mouse bearing mouse B16F0 cells at 0.37 to 1.85 MBq, iv after 16 hrs by gamma counting method
Format: ADME, organism-based
Details: in vivo
How it was run: as §1

Drug uptake [% ID/g]	Compound
1.8	O=C(CN1Cc2ccccc2C1=O)NC1CCN(Cc2ccc([123I])cc2)CC1

System: Kidney
Assay: Biodistribution in kidney of C57BL/6J mouse bearing mouse B16F0 cells at 0.37 to 1.85 MBq, iv after 24 hrs by gamma counting method
Format: ADME, organism-based
Details: in vivo
How it was run: as §1

Drug uptake [% ID/g]	Compound
1.9	O=C(CN1Cc2ccccc2C1=O)NC1CCN(Cc2ccc([123I])cc2)CC1

System: Kidney
Assay: Biodistribution in kidney of C57BL/6J mouse bearing mouse B16F0 cells at 0.37 to 1.85 MBq, iv after 48 hrs by gamma counting method
Format: ADME, organism-based
Details: in vivo
How it was run: as §1

Drug uptake [% ID/g]	Compound
0.3	O=C(CN1Cc2ccccc2C1=O)NC1CCN(Cc2ccc([123I])cc2)CC1

System: not listed separately
Assay: Ratio of AUC in tumor to skin of C57BL/6J mouse bearing mouse B16F0 cells at 0.37 to 1.85 MBq, iv by gamma counting method
Format: ADME, organism-based
Details: in vivo
How it was run: (§2)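 Biodistribution in B16F0-bearing C57BL/6J mice given i.v. tail-vein tracer (~0.37 MBq for 1–24 h, 1.85 MBq for 48 h). Sacrifice at 1, 3, 6, 16, 24 and 48 h, then organs dissected, weighed and γ-counted as decay-corrected % ID/g. Tumor AUC divided by each organ AUC; mean of ratios ± SEM, n = 5.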

Ratio	Compound
24.4	O=C(CN1Cc2ccccc2C1=O)NC1CCN(Cc2ccc([123I])cc2)CC1

System: not listed separately
Assay: Ratio of AUC in tumor to bone of C57BL/6J mouse bearing mouse B16F0 cells at 0.37 to 1.85 MBq, iv by gamma counting method
Format: ADME, organism-based
Details: in vivo
How it was run: as §2

Ratio	Compound
65.8	O=C(CN1Cc2ccccc2C1=O)NC1CCN(Cc2ccc([123I])cc2)CC1

System: not listed separately
Assay: Ratio of AUC in tumor to gastrointestinal tract of C57BL/6J mouse bearing mouse B16F0 cells at 0.37 to 1.85 MBq, iv by gamma counting method
Format: ADME, organism-based
Details: in vivo
How it was run: as §2

Ratio	Compound
3	O=C(CN1Cc2ccccc2C1=O)NC1CCN(Cc2ccc([123I])cc2)CC1

System: not listed separately
Assay: Stability in eyes of C57BL/6J mouse bearing mouse B16F0 cells assessed as intact parent compound level at 0.37 to 1.85 MBq, iv after 3 hrs by radio-HPLC and radio-TLC method
Format: ADME, organism-based, Eye
Details: in the assay text read “20 MBq” for “0.37 to 1.85 MBq”, read-out: Stability
How it was run: (§3)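 Tumor-bearing C57BL/6J mice were sampled 3 and 24 h after i.v. tracer. Tissue was sonicated in CH3CN/water (3:2) with cold iodo standard and KI, then centrifuged. Urine was diluted and spiked; plasma was spiked, with CH3CN precipitation for TLC. Intact fraction came from silica radio-TLC (spot matching standard Rf) and radio-HPLC with precolumn/C18 column switching.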

remaining at 3 h [%]	Compound
90	O=C(CN1Cc2ccccc2C1=O)NC1CCN(Cc2ccc([123I])cc2)CC1

System: not listed separately
Assay: Stability in eyes of C57BL/6J mouse bearing mouse B16F0 cells assessed as intact parent compound level at 0.37 to 1.85 MBq, iv after 24 hrs by radio-HPLC and radio-TLC method
Format: ADME, organism-based, Eye
Details: in the assay text read “20 MBq” for “0.37 to 1.85 MBq”, read-out: Stability
How it was run: as §3

remaining at 24 h [%]	Compound
80	O=C(CN1Cc2ccccc2C1=O)NC1CCN(Cc2ccc([123I])cc2)CC1

System: Plasma
Assay: Stability in plasma of C57BL/6J mouse bearing mouse B16F0 cells assessed as drug degradation at 0.37 to 1.85 MBq, iv after 24 hrs by radio-HPLC and radio-TLC method
Format: ADME, organism-based
Details: in vivo, in the assay text read “20 MBq” for “0.37 to 1.85 MBq”
How it was run: as §3

Stability	Compound
Unstable	O=C(CN1Cc2ccccc2C1=O)NC1CCN(Cc2ccc([123I])cc2)CC1
